From PubChem BioAssay
FGF22 binding: binders of recombinant human FGF22 by thermal shift. Q9HCT0. SYPRO orange fluorescence; percent of sucrose octasulfate shift, DMSO zero. activity (Tm shift, normalised), % at 9.99 µM. hit rate 1.5% among 340,000;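 active = mean Tm shift, scaled 0 neutral to 100 positive control, at about 1.3% or above, every replicate too, limit read from the data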
Target sequence (Q9HCT0 whole entry, looked up): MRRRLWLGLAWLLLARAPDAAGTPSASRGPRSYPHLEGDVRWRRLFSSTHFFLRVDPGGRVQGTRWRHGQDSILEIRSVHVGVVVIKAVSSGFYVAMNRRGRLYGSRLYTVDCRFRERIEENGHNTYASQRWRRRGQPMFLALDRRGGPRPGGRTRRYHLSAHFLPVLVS
NR3A LBD binder: modulators (binders) of human NR3A ligand-binding domain. NR3A LBD differential scanning fluorimetry, Tm shift; 0% = protein alone, 100% = glycine-bound protein. AID 1259313. Tm shift relative to glycine control, % at 25 µM. hit rate 2.5% among 340,000;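 active = melting temperature shift of at least 10% of the positive control shift, at one fixed dose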
HCV NS3 hel inh: inhibitors of Hepatitis C virus NS3 helicase; NS3 helicase DNA unwinding, Cy5 molecular beacon fluorescence; inhibition, % at 10.9 µM; hit rate 0.56% among 290,000; AID 1800;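 active = inhibition above the mean of all tested compounds plus 3 SD, set per campaign, cut at about 35% in these data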;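 also: 0% = DMSO wells and 100% = thioflavine S control wells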
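assay system = NS3 helicase fragment of HCV | buffer or medium = MOPS pH 6.5, MgCl2, DTT, Tween20, BSA | timing = 60 min unwinding reaction at 25 °C after ATP addition | signal = Cy5 beacon fluorescence read at start and 1 h | read-out basis = % inhibition of unwinding | control set = low DMSO, high thioflavine S at 110 µM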
ZTA DNA inh: counter-screen for EBNA-1 inhibitors: inhibitors of Epstein-Barr virus ZTA; ZTA-DNA binding, fluorescence polarization; inhibition, % at 11 µM; hit rate 0.15% among 320,000; AID 2234; in the data active = inhibition above about 33%
Target sequence (P03206 whole entry, looked up): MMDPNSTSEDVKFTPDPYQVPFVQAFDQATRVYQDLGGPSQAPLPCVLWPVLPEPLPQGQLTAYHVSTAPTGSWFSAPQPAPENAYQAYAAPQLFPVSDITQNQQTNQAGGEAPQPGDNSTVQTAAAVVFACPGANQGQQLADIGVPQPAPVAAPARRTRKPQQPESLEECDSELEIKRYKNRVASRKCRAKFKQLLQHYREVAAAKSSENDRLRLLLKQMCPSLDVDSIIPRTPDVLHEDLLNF
DNA FID counter: counter-screen for HCV NS3 helicase inhibitors: DNA intercalator displacement | DNA fluorescent intercalator displacement, fluorescence | inhibition, % at 7.9 µM | hit rate 0.17% among 290,000 | AID 1845; in the data active = inhibition above about 37%;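 also: 0% = vehicle and 100% = reference compound; higher means more ethidium bromide displaced from hairpin DNA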
EBNA-1 inh: blocks EBNA-1 binding to DNA | EBNA-1 DNA binding, fluorescence polarization | inhibition, % at 14.8 µM | hit rate 0.34% among 300,000 | AID 1950; in the data active = inhibition above about 28%
Starred values were filed as active, the others as inactive. A selection: hits, their analogues and other compounds. The true share with any hit is near 3.6%.

CC(C)(CCC(=S)N1CCOCC1)c1ccccc1 was read as FGF22 binding 0 and NR3A LBD binder 11*.
`Cc1ccc(S(=O)(=O)Nc2ccc3c(c2)CC(=O)N([C@@H](C)CO)C[C@H](C)[C@@H](CN(C)S(=O)(=O)c2ccc(Cl)cc2)O3)cc1` gave FGF22 binding 1.
`C[C@@H]1CN([C@H](C)CO)C(=O)Cc2cc(NC(=O)CCC(F)(F)F)ccc2O[C@H]1CN(C)Cc1ccc(C(=O)O)cc1` gave FGF22 binding 0.
`CC(C)c1c(C(=O)N/N=C/c2ccccc2OCc2c(F)cccc2Cl)nnn1-c1nonc1N` gave FGF22 binding 0, NR3A LBD binder 13*, HCV NS3 hel inh -10, ZTA DNA inh -4, DNA FID counter -17 and EBNA-1 inh -12.
For COC(=O)c1ccc(NC(=O)Nc2ccccc2F)cc1 the results were FGF22 binding 1, NR3A LBD binder 4, HCV NS3 hel inh -13, ZTA DNA inh -14, DNA FID counter -3 and EBNA-1 inh -8.
`OC[C@H]1[C@@H](c2ccc(-c3ccccc3F)cc2)[C@H]2CN(Cc3cccnc3)CCCCN21` gave FGF22 binding 0.
For O=C(NC12CC3CC(CC(C3)C1)C2)c1cc([N+](=O)[O-])ccc1N1CCOCC1 the results were FGF22 binding -1, NR3A LBD binder 13*, HCV NS3 hel inh 1, ZTA DNA inh 6, DNA FID counter -16 and EBNA-1 inh -18.
`COc1ccc(-c2nc3n(n2)C(c2ccccc2)C2=C(CCCC2=O)N3)cc1OC` (configuration not stated) gave NR3A LBD binder 0, HCV NS3 hel inh -2, ZTA DNA inh -2, DNA FID counter -9 and EBNA-1 inh 0.
Screening CC(C)NC(=O)N(C)C[C@H]1OCCCC[C@H](C)Oc2ccc(NC(=O)C3CCCCC3)cc2C(=O)N([C@H](C)CO)C[C@@H]1C returned FGF22 binding 0.
Screening COc1ccc(NC(=O)N(C)C[C@H]2Oc3ccc(NC(=O)Nc4c(C)noc4C)cc3C(=O)N([C@@H](C)CO)C[C@@H]2C)cc1 returned FGF22 binding 0.
For COc1ccc(NC(=O)Nc2ccc3c(c2)C(=O)N([C@H](C)CO)C[C@@H](C)[C@H](CN(C)S(=O)(=O)c2cn(C)cn2)O3)cc1 the results were FGF22 binding 0.
For C[C@H](CO)N1C[C@H](C)[C@@H](CN(C)C(=O)Nc2ccc3c(c2)OCO3)OCCCC[C@H](C)Oc2ccc(NC(=O)c3ccncc3)cc2C1=O the results were FGF22 binding 0.
COc1ccc2nc(NC(C)=O)sc2c1 was read as NR3A LBD binder 1, HCV NS3 hel inh 2, ZTA DNA inh 4, DNA FID counter -4 and EBNA-1 inh 5.
CCN(CC)CCNC(=O)c1ccc2c(c1NCCO)C(=O)c1ccccc1C2=O was read as FGF22 binding 0, NR3A LBD binder 1, HCV NS3 hel inh -10, ZTA DNA inh -15, DNA FID counter 42* and EBNA-1 inh -8.
For O=C(NNC(=O)c1cc2ccccc2cc1O)c1cccs1 the results were FGF22 binding 0, NR3A LBD binder -4, HCV NS3 hel inh 4, ZTA DNA inh -6, DNA FID counter 0 and EBNA-1 inh -2.
For CO[C@H]1CN(C)C(=O)c2cc(NC(=O)CC(F)(F)F)ccc2OC[C@H](C)N(C(=O)C2CCOCC2)C[C@@H]1C the results were FGF22 binding 0.
CC(NS(=O)(=O)c1ccc(OCC(=O)Nc2cccc([N+](=O)[O-])c2)cc1)c1ccccc1 (configuration not stated) was read as FGF22 binding 0, NR3A LBD binder 19*, HCV NS3 hel inh -12, ZTA DNA inh -3, DNA FID counter 0 and EBNA-1 inh 5.
For C[C@H]1CN([C@@H](C)CO)C(=O)c2cc(C#Cc3ccccc3)cnc2O[C@@H]1CN(C)C(=O)C1CC1 the results were FGF22 binding 0.
`CC(C)[C@H](C)NC(=O)N(C)C[C@H]1OCc2ccccc2-c2c(n(C)c3ccccc23)C(=O)N([C@H](C)CO)C[C@H]1C` gave FGF22 binding 0.
Screening CCc1nc(N=C(N)N)nc2ccccc12 returned FGF22 binding 43*, HCV NS3 hel inh -8, ZTA DNA inh 5, DNA FID counter 1 and EBNA-1 inh -6.
COc1cc([N+](=O)[O-])c(OC)cc1SCc1n[nH]c(=S)n1-c1ccc(C)cc1 was read as FGF22 binding 0, NR3A LBD binder 12*, HCV NS3 hel inh -14, ZTA DNA inh -4, DNA FID counter -7 and EBNA-1 inh 1.
COc1ccc(S(=O)(=O)N(C)C[C@H]2Oc3ccc(NC(=O)Nc4ccc(C(F)(F)F)cc4)cc3C(=O)N([C@H](C)CO)C[C@@H]2C)cc1 was read as FGF22 binding 0 and NR3A LBD binder 22*.
For CSC1=NSC2=NC(=O)/C(=C/c3coc4ccc(O)cc4c3=O)C(=N)N12 the results were NR3A LBD binder 15*, HCV NS3 hel inh 32, ZTA DNA inh 12, DNA FID counter -1 and EBNA-1 inh 7.
For O=C(N/N=C/c1cccs1)c1cc(-c2ccc3ccccc3c2)n[nH]1 the results were NR3A LBD binder 13*, HCV NS3 hel inh -14, ZTA DNA inh -4, DNA FID counter -5 and EBNA-1 inh 2.
O=C(Nc1ccccc1Cl)Oc1ccc(Cl)cc1Cl was read as FGF22 binding 0, NR3A LBD binder 10*, HCV NS3 hel inh 6, ZTA DNA inh -15, DNA FID counter -2 and EBNA-1 inh -6.
For COc1cccc(/C=C(/C(=O)OCC(=O)NCC2CCCO2)c2ccccc2)c1 (configuration not stated) the results were FGF22 binding 43*, NR3A LBD binder 0, HCV NS3 hel inh 0, ZTA DNA inh -19, DNA FID counter -35 and EBNA-1 inh -13.
`O=C(/C=C/c1cccc([N+](=O)[O-])c1)Nc1ccc(NC(=O)c2cccs2)cc1` gave NR3A LBD binder 25*, HCV NS3 hel inh 4, ZTA DNA inh -14, DNA FID counter -3 and EBNA-1 inh -2.
CN1/C(=C/C(=O)c2ccc(Cl)cc2)Sc2cc3c(cc21)OCO3 was read as NR3A LBD binder 16*, HCV NS3 hel inh -2, ZTA DNA inh 3, DNA FID counter 0 and EBNA-1 inh -1.
Screening C[C@@H]1CN([C@@H](C)CO)C(=O)Cc2cc(NS(C)(=O)=O)ccc2O[C@H]1CN(C)C(=O)Nc1cccc2ccccc12 returned FGF22 binding 1.
For COc1cccc(C#Cc2cnc3c(c2)C(=O)N([C@H](C)CO)C[C@H](C)[C@@H](CN(C)C)O3)c1 the results were FGF22 binding -1.
Screening COc1cc(OC)c(S(=O)(=O)NC(C)C)cc1S(=O)(=O)NC(C)C returned FGF22 binding 43*, NR3A LBD binder 0, HCV NS3 hel inh 2, ZTA DNA inh 4, DNA FID counter 2 and EBNA-1 inh -1.
